Measured values: ChEMBL document CHEMBL1154235, “Rational design and semisynthesis of betulinic acid analogues as potent topoisomerase inhibitors” (J Nat Prod, 2009)
The source made the active and inactive calls. The rule behind the calls is not given here.

Legend:
SW948 = assay: Antiproliferative activity against human SW948 cells after 3 days by XTT assay; assay type: functional, cell-based; conditions: SW948, 72 h
Summary of the method: (§1)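 Cells plated at 4000/well and grown 1 day at 37 °C, then exposed to a range of drug concentrations for 3 more days. Read-out by XTT tetrazolium reduction on a plate reader. Each concentration run in triplicate. IC50 taken from a linear-quadratic fit. Assays repeated two or three times and reported as mean ± SE. HCT-116 kept in modified McCoy's 5a and SW948 in Leibovitz's L-15, each with 10% heat-inactivated FBS and 2 mM L-glutamine.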

HCT-116 = assay: Antiproliferative activity against human HCT116 cells after 3 days by XTT assay; assay type: functional, cell-based; conditions: HCT-116, 72 h; summary of the method: as §1
MDA-MB-231 [1] = assay: Growth inhibition of human MDA-MB-231 cells; assay type: functional
[2] = target: T1, DNA topoisomerase 1 (Homo sapiens) (UniProt P11387); assay: Inhibition of topoisomerase 1 catalytic activity assessed as relaxation of supercoiled plasmid DNA at 100 uM after 30 mins by agarose gel electrophoresis
T1 sequence (whole entry): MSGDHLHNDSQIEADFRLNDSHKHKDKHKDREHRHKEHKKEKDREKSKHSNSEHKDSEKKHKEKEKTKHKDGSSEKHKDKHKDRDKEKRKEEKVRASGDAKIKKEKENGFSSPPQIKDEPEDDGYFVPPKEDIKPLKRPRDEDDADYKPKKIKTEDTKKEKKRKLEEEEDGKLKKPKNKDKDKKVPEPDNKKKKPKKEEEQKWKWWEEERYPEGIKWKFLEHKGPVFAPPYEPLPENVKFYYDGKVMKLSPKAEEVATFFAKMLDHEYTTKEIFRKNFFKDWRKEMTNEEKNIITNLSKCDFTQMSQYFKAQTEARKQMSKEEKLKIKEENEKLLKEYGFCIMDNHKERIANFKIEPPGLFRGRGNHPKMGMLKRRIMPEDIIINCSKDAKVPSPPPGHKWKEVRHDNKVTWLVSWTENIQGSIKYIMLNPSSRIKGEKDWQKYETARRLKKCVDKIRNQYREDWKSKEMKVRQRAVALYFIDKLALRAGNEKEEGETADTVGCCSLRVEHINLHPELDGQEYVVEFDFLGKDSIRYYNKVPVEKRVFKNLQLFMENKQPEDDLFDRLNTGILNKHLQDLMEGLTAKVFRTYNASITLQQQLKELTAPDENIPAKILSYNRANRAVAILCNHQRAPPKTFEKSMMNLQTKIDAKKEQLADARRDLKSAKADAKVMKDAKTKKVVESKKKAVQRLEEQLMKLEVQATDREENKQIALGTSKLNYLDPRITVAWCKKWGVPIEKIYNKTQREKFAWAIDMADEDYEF
Summary of the method: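 Compound at 100 µM final with topoisomerase I (2U), 37 °C 30 min. Stopped with 1% SDS, proteinase K digestion, 1% agarose TAE gel, ethidium bromide stain, imaging quantitation. Scored 0 to 3+ against camptothecin.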

MDA-MB-231 [3] = assay: Antiproliferative activity against human MDA-MB-231 cells after 3 days by MTT assay; assay type: functional, cell-based; conditions: MDA-MB-231, 72 h
Summary of the method: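 MDA-MB-231 cells kept in RPMI 1640 with 10% heat-inactivated FBS and 25 mM HEPES at 37 °C in 5% CO2. Plated at about 15 000/well and preincubated 1 day, then exposed to compound for 3 days at 37 °C, with doses in triplicate. MTT added for 4 h, formazan dissolved in detergent overnight at room temperature in the dark, OD read at 580 nm against a cell-free blank. Cell numbers from a calibration curve; IC50 from dose-response curves.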

HL-60(TB) = assay: Growth inhibition of human HL-60(TB) cells; assay type: functional
[4] = target: DNA topoisomerase 2-alpha (Homo sapiens) (UniProt P11388); assay: Inhibition of topoisomerase 2 alpha catalytic activity assessed as decatenation of kinetoplast DNA at 100 uM after 15 mins by agarose gel electrophoresis
Chain of DNA topoisomerase 2-alpha (Homo sapiens) (P11388 whole entry): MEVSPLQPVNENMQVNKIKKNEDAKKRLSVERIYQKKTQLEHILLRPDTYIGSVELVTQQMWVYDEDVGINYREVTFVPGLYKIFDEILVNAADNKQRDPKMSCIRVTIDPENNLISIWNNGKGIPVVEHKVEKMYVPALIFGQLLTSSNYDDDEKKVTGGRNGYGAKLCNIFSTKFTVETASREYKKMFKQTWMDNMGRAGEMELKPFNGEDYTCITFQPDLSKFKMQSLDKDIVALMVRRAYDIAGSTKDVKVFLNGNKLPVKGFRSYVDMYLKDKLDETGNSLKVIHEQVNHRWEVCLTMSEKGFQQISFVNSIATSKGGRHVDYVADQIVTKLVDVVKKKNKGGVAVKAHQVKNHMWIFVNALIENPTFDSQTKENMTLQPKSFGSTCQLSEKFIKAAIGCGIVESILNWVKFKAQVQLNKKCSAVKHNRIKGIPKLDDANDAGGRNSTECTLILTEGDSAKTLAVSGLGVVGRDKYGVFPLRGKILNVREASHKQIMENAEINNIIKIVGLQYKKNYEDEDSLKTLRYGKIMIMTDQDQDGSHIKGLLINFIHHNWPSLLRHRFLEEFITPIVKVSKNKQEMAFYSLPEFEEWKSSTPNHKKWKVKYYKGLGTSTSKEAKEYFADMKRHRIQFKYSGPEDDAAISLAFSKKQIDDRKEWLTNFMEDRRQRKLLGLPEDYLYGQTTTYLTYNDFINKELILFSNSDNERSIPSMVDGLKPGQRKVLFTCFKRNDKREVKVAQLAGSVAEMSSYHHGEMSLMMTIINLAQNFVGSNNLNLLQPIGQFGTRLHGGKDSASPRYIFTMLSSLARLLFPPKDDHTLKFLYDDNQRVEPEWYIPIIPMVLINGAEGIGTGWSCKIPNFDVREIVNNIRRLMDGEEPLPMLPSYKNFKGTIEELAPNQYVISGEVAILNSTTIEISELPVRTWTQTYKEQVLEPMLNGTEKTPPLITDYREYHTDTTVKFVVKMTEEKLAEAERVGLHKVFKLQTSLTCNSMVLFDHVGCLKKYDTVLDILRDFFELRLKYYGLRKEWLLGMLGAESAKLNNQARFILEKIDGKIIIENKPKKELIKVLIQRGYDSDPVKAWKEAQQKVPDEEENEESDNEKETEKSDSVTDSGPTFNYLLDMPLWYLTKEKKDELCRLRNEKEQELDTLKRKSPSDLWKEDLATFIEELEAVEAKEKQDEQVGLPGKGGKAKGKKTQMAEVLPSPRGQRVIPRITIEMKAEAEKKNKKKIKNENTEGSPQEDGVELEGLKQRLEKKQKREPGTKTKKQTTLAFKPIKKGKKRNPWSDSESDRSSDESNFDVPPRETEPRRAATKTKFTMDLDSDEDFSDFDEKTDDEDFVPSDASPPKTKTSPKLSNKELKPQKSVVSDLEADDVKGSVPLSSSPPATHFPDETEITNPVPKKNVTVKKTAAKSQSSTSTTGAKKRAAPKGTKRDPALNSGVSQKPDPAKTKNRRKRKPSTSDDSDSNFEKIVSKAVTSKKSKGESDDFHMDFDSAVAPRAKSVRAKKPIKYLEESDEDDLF

SMILES: CC[C@@]1(O)C(=O)OCc2c1cc1n(c2=O)Cc2cc3ccccc3nc2-1 [CAMPTOTHECIN]
- IC50 (SW948): 0.16 µM
- IC50 (HCT-116): 0.13 µM

SMILES: C=C(C)[C@@H]1CC[C@]2(C(=O)O)CC[C@]3(C)[C@H](CC[C@@H]4[C@@]5(C)CC[C@H](O)C(C)(C)[C@@H]5CC[C@]43C)[C@@H]12 [BETULINIC ACID]
- GI50 (MDA-MB-231 [1]): 3.98 µM
- inhibition [2]: inactive
- IC50 (MDA-MB-231 [3]): 15.2 µM
- GI50 (HL-60(TB)): 3.16 µM
- IC50 (SW948): 10.5 µM
- IC50 (HCT-116): 13.5 µM
- inhibition [4]: inactive

SMILES: C=C(C)[C@@H]1CC[C@]2(C(O)=S)CC[C@]3(C)[C@H](CC[C@@H]4[C@@]5(C)CCC(=O)C(C)(C)[C@@H]5CC[C@]43C)[C@@H]12
- inhibition [2]: inactive
- IC50 (MDA-MB-231 [3]): > 25 µM
- IC50 (SW948): > 25 µM
- IC50 (HCT-116): > 25 µM
- inhibition [4]: inactive

SMILES: C=C(C)[C@@H]1CC[C@]2(C(=O)O)CC[C@]3(C)[C@H](CC[C@@H]4[C@@]5(C)CCC(=O)C(C)(C)[C@@H]5CC[C@]43C)[C@@H]12 [BETUNOLIC ACID]
- inhibition [2]: inactive
- IC50 (MDA-MB-231 [3]): 9.77 µM
- IC50 (SW948): 19.2 µM
- IC50 (HCT-116): 2.61 µM
- inhibition [4]: inactive

SMILES: C=C(C=O)[C@@H]1CC[C@]2(C(=O)O)CC[C@]3(C)[C@H](CC[C@@H]4[C@@]5(C)CC[C@H](O)C(C)(C)[C@@H]5CC[C@]43C)[C@@H]12
- inhibition [2]: Active
- IC50 (MDA-MB-231 [3]): 1.37 µM
- IC50 (SW948): 14.9 µM
- IC50 (HCT-116): 4.38 µM
- inhibition [4]: inactive

SMILES: C=CCNC(=O)O[C@H]1CC[C@]2(C)[C@H]3CC[C@@H]4[C@H]5[C@H](C(=C)C)CC[C@]5(C(=O)O)CC[C@@]4(C)[C@]3(C)CC[C@H]2C1(C)C
- inhibition [2]: inactive
- IC50 (MDA-MB-231 [3]): 0.65 µM
- IC50 (SW948): 17.6 µM
- IC50 (HCT-116): 17.7 µM
- inhibition [4]: Active

SMILES: C=C(C)[C@@H]1CC[C@]2(C(=O)O)CC[C@]3(C)[C@H](CC[C@@H]4[C@@]5(C)CC[C@H](OS(=O)(=O)c6ccccc6)C(C)(C)[C@@H]5CC[C@]43C)[C@@H]12
- inhibition [2]: inactive
- IC50 (MDA-MB-231 [3]): 0.8 µM
- IC50 (SW948): 6.84 µM
- IC50 (HCT-116): 21.3 µM
- inhibition [4]: Active

SMILES: C=C(C)[C@@H]1CC[C@]2(C(=O)O)CC[C@]3(C)[C@H](CC[C@@H]4[C@@]5(C)CC[C@H](OC(=O)NCc6ccccc6)C(C)(C)[C@@H]5CC[C@]43C)[C@@H]12
- inhibition [2]: Active
- IC50 (MDA-MB-231 [3]): 0.45 µM
- IC50 (SW948): > 25 µM
- IC50 (HCT-116): 22.2 µM
- inhibition [4]: Active

SMILES: C[C@H](C=O)[C@@H]1CC[C@]2(C(=O)O)CC[C@]3(C)[C@H](CC[C@@H]4[C@@]5(C)CC[C@H](O)C(C)(C)[C@@H]5CC[C@]43C)[C@@H]12
- inhibition [2]: Active
- IC50 (MDA-MB-231 [3]): 0.17 µM
- IC50 (SW948): > 25 µM
- IC50 (HCT-116): > 25 µM
- inhibition [4]: inactive

SMILES: C=C(C)[C@@H]1CC[C@]2(C(=O)NS(=O)(=O)c3ccccc3)CC[C@]3(C)[C@H](CC[C@@H]4[C@@]5(C)CC[C@H](OC(=O)NS(=O)(=O)c6ccccc6)C(C)(C)[C@@H]5CC[C@]43C)[C@@H]12
- inhibition [2]: Active
- IC50 (MDA-MB-231 [3]): 0.92 µM
- IC50 (SW948): 17.4 µM
- IC50 (HCT-116): 13.3 µM
- inhibition [4]: Active

SMILES: C=C(C)[C@@H]1CC[C@]2(C(=O)O)CC[C@]3(C)[C@H](CC[C@@H]4[C@@]5(C)CC[C@H](OC(=O)Nc6ccc(-c7ccccc7)cc6)C(C)(C)[C@@H]5CC[C@]43C)[C@@H]12
- inhibition [2]: inactive
- IC50 (MDA-MB-231 [3]): > 25 µM
- IC50 (SW948): > 25 µM
- IC50 (HCT-116): > 25 µM
- inhibition [4]: Active

SMILES: CC1(C)[C@@H](O)CC[C@]2(C)[C@H]3CC[C@@H]4[C@H]5[C@H]([C@]6(C)CO6)CC[C@]5(C(=O)O)CC[C@@]4(C)[C@]3(C)CC[C@@H]12
- inhibition [2]: inactive
- IC50 (MDA-MB-231 [3]): 4.08 µM
- IC50 (SW948): > 25 µM
- IC50 (HCT-116): > 25 µM
- inhibition [4]: inactive

SMILES: C=C(C)[C@@H]1CC[C@]2(C(O)=S)CC[C@]3(C)[C@H](CC[C@@H]4[C@@]5(C)CC[C@H](OP(=S)(S)c6ccc(OC)cc6)C(C)(C)[C@@H]5CC[C@]43C)[C@@H]12 (stereo partly specified)
- inhibition [2]: Active
- IC50 (MDA-MB-231 [3]): 9.83 µM
- IC50 (SW948): > 25 µM
- IC50 (HCT-116): > 25 µM
- inhibition [4]: Active

SMILES: C=C(C)[C@@H]1CC[C@]2(C(=O)O)CC[C@]3(C)[C@H](CC[C@@H]4[C@@]5(C)CC[C@H](OC(=O)Nc6cccc7ccccc67)C(C)(C)[C@@H]5CC[C@]43C)[C@@H]12
- inhibition [2]: inactive
- IC50 (MDA-MB-231 [3]): > 25 µM
- IC50 (SW948): > 25 µM
- IC50 (HCT-116): > 25 µM
- inhibition [4]: Active

SMILES: COc1cc([C@@H]2c3cc4c(cc3[C@@H](O[C@@H]3O[C@@H]5CO[C@@H](C)O[C@H]5[C@H](O)[C@H]3O)[C@H]3COC(=O)[C@H]23)OCO4)cc(OC)c1O [ETOPOSIDE]
- IC50 (SW948): 1.3 µM
- inhibition [4]: Active
